Assay [1] in a line: inhibitors of TNFa-induced NFkB p65 translocation, primary screen, imaging, HUVEC, MLSMR starter and 10KST1 sets (AID 438;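 active means inhibition above 20% together with a positive visual image hit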;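 further: compound added about 3h40 before a 20 min TNFalpha stimulation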;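 on inhibition: signal is the nuclear over cytoplasmic p65 intensity ratio per well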). Particulars: HUVEC TNFa-induced p65 nuclear translocation; cell count: measured here: nuclei count (cytotoxicity indicator), at 2.08 µM; inhibition: at 2 µM, stronger effect = higher value, 0% TNFa-plus-vehicle, 100% no-TNFa wells.
Assay [2] is described as follows: inhibitors of E-selectin induction by TNFa, primary screen, imaging, HUVEC, immunofluorescence, MLSMR starter and 10KST1 sets (AID 487;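 active means visually confirmed hit in the image check and inhibition above 20%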;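 on inhibition: signal is fraction of cell area covered by stained E-selectin grains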;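 on nuclei count: 100% = median nuclei count of all wells on the same plate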). Particulars: HUVEC TNFalpha-induced E-selectin immunofluorescence imaging, at 2 µM; inhibition: stronger effect = higher value; nuclei count: measured here: cell number, toxicity.
Assay [3] in a line: DUSP6 inhibitors restoring Erk phosphorylation by chemical complementation, primary imaging in DUSP6-transfected HeLa (AID 609;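 active means compounds giving at least 50% inhibition in the cell-based MKP-3 phosphatase rescue imaging test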;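 on inhibition: phospho-Erk level distribution per well compared with pooled transfected vehicle control wells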). Particulars: HeLa MKP-3 transfected, phospho-Erk imaging KS statistic, at 10 µM, cells stimulated with TPA for 15 min.
Assay [4] has as its target Dual specificity protein phosphatase 6 (Homo sapiens) (UniProt Q16828). The assay is described as above. Particulars: HeLa MKP-3 transfected, phospho-Erk imaging KS statistic; at 10 µM; stronger effect = higher value; cells stimulated with TPA for 15 min.
In assay [5] the target is Voltage-gated potassium channel subunit beta-2 (Rattus norvegicus) (UniProt P62483). As to the kind of experiment: KvBeta enzyme negative modulators, primary screen, biochemical, NADPH fluorescence (AID 622;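 active means fluorescence slope higher than the sample average by over 3 SD, cut at about -0.22 in these data, passing the limit was not always enough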;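 further: slope of raw intensity against log time taken from 70 to 1610 s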). Particulars: recombinant KvBeta, 4-cyanobenzaldehyde reduction, at 10 µM, stronger effect = higher value.
Sequence of Voltage-gated potassium channel subunit beta-2 (Rattus norvegicus) (P62483 whole entry, looked up): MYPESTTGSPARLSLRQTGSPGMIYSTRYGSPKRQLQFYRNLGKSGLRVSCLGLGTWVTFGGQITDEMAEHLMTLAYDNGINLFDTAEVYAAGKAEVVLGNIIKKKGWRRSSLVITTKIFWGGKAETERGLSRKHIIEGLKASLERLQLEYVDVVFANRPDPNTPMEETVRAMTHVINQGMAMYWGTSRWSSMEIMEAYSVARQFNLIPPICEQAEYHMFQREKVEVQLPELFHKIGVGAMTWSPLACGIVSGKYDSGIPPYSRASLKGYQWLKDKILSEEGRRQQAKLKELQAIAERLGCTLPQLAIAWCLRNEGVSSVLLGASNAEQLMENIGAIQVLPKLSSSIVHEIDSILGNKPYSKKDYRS
The target is the same in assay [6]. As to the kind of experiment: KvBeta positive modulators, primary screen, biochemical, NADPH fluorescence (AID 623;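 active means NADPH fluorescence slope more negative than the mean of all samples by about 3 SD, 99.7% confidence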;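 further: fluorescence intensity change per second fitted from 20 to 320 s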). Particulars: Recombinant KvBeta, NADPH fluorescence decrease slope, 10 min; at 10 µM; stronger effect = lower value.
The target of assay [7] is Alpha-2C adrenergic receptor (Homo sapiens) (UniProt P18825). As to the kind of experiment: modulators of alpha2C/GIRK thallium flux, primary screen, cell-based, HEK293 alpha2C/GIRK1/2 (AID 624).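 Further: slope of fluorescence ratio to pre-addition baseline per second over 15 to 24 s.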 Particulars: thallium flux BTC fluorescence, at 10 µM, actives lie on both sides.
Sequence of Alpha-2C adrenergic receptor (Homo sapiens) (P18825 whole entry, looked up): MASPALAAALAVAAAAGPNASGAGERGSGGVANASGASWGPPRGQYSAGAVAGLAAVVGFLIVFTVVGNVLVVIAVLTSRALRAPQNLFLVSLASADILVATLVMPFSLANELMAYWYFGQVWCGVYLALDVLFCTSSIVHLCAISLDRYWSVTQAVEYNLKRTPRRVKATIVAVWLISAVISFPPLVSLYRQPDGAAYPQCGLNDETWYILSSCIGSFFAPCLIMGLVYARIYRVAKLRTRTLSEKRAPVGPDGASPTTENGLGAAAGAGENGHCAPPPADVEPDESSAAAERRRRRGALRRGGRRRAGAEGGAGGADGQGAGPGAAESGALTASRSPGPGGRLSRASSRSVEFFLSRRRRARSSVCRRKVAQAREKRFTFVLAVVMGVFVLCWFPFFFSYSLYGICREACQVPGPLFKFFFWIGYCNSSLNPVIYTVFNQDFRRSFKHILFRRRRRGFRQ
Assay [8] in a line: inhibitors of larval lipid processing in zebrafish, primary screen, whole organism, PED6 fluorescence, gall bladder and intestine (AID 686;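 active means a full or partial loss of lipid-probe fluorescence in the fish gall bladder, intestine or both, judged by eye; inactive means no fluorescence loss, or compound toxic to the fish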;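 further: larvae 5 to 7 days old with five fish per well; signal comes from phospholipase A2 cleavage of quenched PED6 carried via bile; overnight exposure to compound and PED6 before scoring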). Particulars: Zebrafish larvae PED6 lipid processing, fluorescence scoring; screened at 20 µM (by protocol). The method, boiled down:
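System: live zebrafish larvae aged 5-7 days, whole organism; measure: graded gall bladder and intestinal fluorescence inhibition per well; incubation: overnight exposure; reagent: ingested quenched lipid PED6 at 100 nM; signal: By-eye fluorescence microscopy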

A short description of assay [9]: inhibitors of Chlamydomonas gravitaxis, primary screen, whole organism, Chlamydomonas reinhardtii, WT vs cilia-less mutant, absorbance, 96-well (AID 463189;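 active means inhibition at or above 50% relative to wild type and mutant plate controls; inactive means inhibition below 50%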;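 further: 0% = wild type cc124 cells in DMSO and 100% = ciliumless bld1 mutant cells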). Particulars: OD600 absorbance, 2 days, at 10 µM, stronger effect = higher value.
The mark [10] stands for this setting: measured here: cell density z-score.
Setting [11] is: measured here: nuclear c-Myc green intensity z-score.
The mark [12] stands for this setting: measured here: nuclear pErk red intensity z-score, stronger effect = higher value.

Calls of active or inactive are those of the source.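 How the source made its calls, unless noted: active means fluorescence slope after compound addition differing from the mean of all screened samples at 99.7% confidence, in either direction; inactive means the rest.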

Sequence of Dual specificity protein phosphatase 6 (Homo sapiens) (Q16828 whole entry, looked up): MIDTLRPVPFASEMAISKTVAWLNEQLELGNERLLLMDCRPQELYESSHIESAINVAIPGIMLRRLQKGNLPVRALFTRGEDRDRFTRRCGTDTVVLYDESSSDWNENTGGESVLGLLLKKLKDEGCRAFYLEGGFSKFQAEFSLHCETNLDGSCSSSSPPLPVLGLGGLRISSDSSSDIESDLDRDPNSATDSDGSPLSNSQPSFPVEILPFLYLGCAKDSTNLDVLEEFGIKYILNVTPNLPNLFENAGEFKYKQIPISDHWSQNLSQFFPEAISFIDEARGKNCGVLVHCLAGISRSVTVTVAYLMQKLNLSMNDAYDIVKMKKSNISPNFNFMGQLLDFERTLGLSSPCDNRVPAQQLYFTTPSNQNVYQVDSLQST

What is called inhibition is the change of the read-out against control, counted positive when it falls. Consider `Cn1ncc(N=Cc2ccccc2O)c1C(=O)Nc1ccccc1`, for which the cell count in assay [1] stood at 635. Also, the inhibition was -3.8% (inactive) in [1], -20.9% (inactive) in assay [2], 4.25% (inactive) in [4] and 0.038% (inactive) in assay [9]. The nuclei count in assay [2] stood at 140%. Further, the z-score was -0.0255 in [3] (setting [10]), 0.841 in [3] (setting [11]) and 1.17 in assay [3] (setting [12]). In addition, in assay [5], the fluorescence slope was -0.5 (inactive). In addition, the NADPH fluorescence slope in [6] is -0.000122 (inactive). Also, in assay [7], the slope is 0.00441 (inactive). The outcome in [8] was inactive.

Consider `CC1CN(c2oc(-c3cccs3)nc2C#N)CC(C)O1` (centres undefined), for which the cell count in [1] turned out to be 437. In addition, the inhibition in [1] was -13.6% (inactive); in assay [2], -188% (inactive); in [4], 0.671% (inactive); in [9] it was 5.74% (inactive). Besides, the nuclei count in assay [2] is 178%. For the same compound, the z-score in assay [3] (setting [10]) is -0.465; in assay [3] (setting [11]), 0.306; in [3] (setting [12]) it was 0.34. In assay [5], the fluorescence slope is -0.0506 (inactive). Further, the NADPH fluorescence slope in [6] is 4e-07 (inactive). Besides, in assay [7], the slope is 0.00683 (inactive). For the same compound, the compound was classed as inactive in [8].

As to `CCOC(=O)CC1=NC(=O)CS1`, the cell count in assay [1] turned out to be 636. For the same compound, the inhibition in assay [1] was -20.6% (inactive); in [2], -40.7% (inactive); in assay [4] it was -5.62% (inactive); in [9], 11.6% (inactive). Further, the nuclei count in assay [2] came to 179%. Moreover, the results for the z-score in [3] (setting [10]), in assay [3] (setting [11]) and in assay [3] (setting [12]) were -0.153, -1.04 and 1.51, respectively. Further, in assay [5], the fluorescence slope was -0.455 (inactive). Further, in assay [6], the NADPH fluorescence slope was -5.7e-05 (inactive). Besides, the slope in [7] is 0.00579 (inactive). Further, the compound was classed as inactive in assay [8].

Turning to `Cc1cc(-c2cc(-c3ccc(Cl)cc3)nc(N)c2C#N)co1`, in [1], the cell count worked out at 560. The inhibition in assay [1] was -6.2% (inactive); in assay [2], 62.4% (inactive); in assay [4], 7.01% (inactive); in [9] it was 5.58% (inactive). In assay [2], this compound showed a nuclei count of 173%. Further, the results for the z-score in assay [3] (setting [10]), in assay [3] (setting [11]) and in assay [3] (setting [12]) were 0.0299, -0.21 and -0.449, respectively. In addition, the fluorescence slope in assay [5] was -0.294 (inactive). In addition, the NADPH fluorescence slope in assay [6] is 4.6e-06 (inactive). In assay [7], the slope was 0.00537 (inactive). For the same compound, the result in assay [8] was inactive.

Regarding `CSc1nc(O)c(Cc2ccccc2)c(=O)[nH]1`, in assay [1], the cell count is 543. In addition, the inhibition in assay [1] was 5.9% (inactive); in [2] it was 23.6% (inactive); in assay [4], 1.6e-07% (inactive); in [9], 33.4% (inactive). This compound also yielded a nuclei count in assay [2] of 105%. Moreover, the z-score is -0.704 in assay [3] (setting [10]), -0.524 in assay [3] (setting [11]) and -0.136 in [3] (setting [12]). Besides, the fluorescence slope in [5] was -0.403 (inactive). Further, in assay [6], the NADPH fluorescence slope was 2.5e-05 (inactive). Moreover, in assay [7], the slope is 0.00553 (inactive). In addition, the result in [8] was inactive.

On to `CN1C(=S)SC(N(O)C(=O)Nc2ccccc2)C1(C)C` (centres undefined), for which, in [1], the cell count stood at 486. Moreover, the inhibition in assay [1] is 8.3% (inactive); in assay [2], -95.4% (inactive); in [4], 7.73% (inactive); in [9], -9.05% (inactive). In addition, the nuclei count in assay [2] stood at 168%. In addition, the z-score in assay [3] (setting [10]) was 0.407; in assay [3] (setting [11]), -0.73; in [3] (setting [12]) it was 0.0884. The fluorescence slope in assay [5] is -0.52 (inactive). Besides, the NADPH fluorescence slope in assay [6] was -0.000109 (inactive). Moreover, the slope in [7] was 0.00576 (inactive). Also, in assay [8], the outcome was inactive.

Consider `Cn1c(=O)c2c(nc(N3CCN(Cc4ccccc4)CC3)n2CC(=O)c2ccccc2)n(C)c1=O`, for which the cell count in [1] came to 669. For the same compound, the inhibition in assay [1] is 0.5% (inactive); in [2], -198% (inactive); in assay [4], 7.73% (inactive); in assay [9] it was -14.6% (inactive). Moreover, in assay [2], the nuclei count amounted to 155%. Further, the z-score in assay [3] (setting [10]) was 0.319; in [3] (setting [11]) it was -0.211; in [3] (setting [12]) it was 0.974. In addition, the fluorescence slope in assay [5] was -0.533 (inactive). Moreover, in assay [6], the NADPH fluorescence slope was -0.000101 (inactive). Also, in [7], the slope is 0.00454 (inactive). In [8], the result was inactive.

In the case of `Nc1c(Br)cc2oc(-c3ccccc3)nc2c1Br`, the cell count in assay [1] stood at 539. The inhibition in [1] is -3.4% (inactive); in assay [2], -23.5% (inactive); in assay [4] it was 6.51% (inactive); in assay [9], -9.35% (inactive). In assay [2], the nuclei count is 119%. Further, the z-score in assay [3] (setting [10]) was -0.358; in assay [3] (setting [11]) it was -0.383; in assay [3] (setting [12]), -0.387. The fluorescence slope in [5] is -0.482 (inactive). Also, the NADPH fluorescence slope in assay [6] is -6.5e-05 (inactive). Besides, the slope in assay [7] is 0.00567 (inactive). The result in assay [8] was inactive.

As for `C/C(=N\O)c1ccc2[nH]ccc2c1`, the cell count in [1] was 578. Moreover, the inhibition is 0.2% (inactive) in assay [1], 45.4% (inactive) in assay [2], -7.01% (inactive) in assay [4] and -2.54% (inactive) in assay [9]. Moreover, the nuclei count in assay [2] was 161%. Also, the z-score in [3] (setting [10]) was 0.0779; in assay [3] (setting [11]), 0.348; in assay [3] (setting [12]) it was -0.861. In addition, the fluorescence slope in [5] was -0.341 (inactive). In addition, the NADPH fluorescence slope in [6] was -3.6e-05 (inactive). Further, in [7], the slope was 0.00435 (inactive). The compound was classed as inactive in assay [8].

Take `CC1CCN(c2oc(-c3ccccc3Cl)nc2C#N)CC1`: the cell count in assay [1] stood at 601. Besides, the inhibition in [1] is -11.3% (inactive); in assay [2], 36.1% (inactive); in assay [4], -0.674% (inactive); in [9], 4.67% (inactive). For the same compound, the nuclei count in assay [2] worked out at 153%. In addition, the z-score in [3] (setting [10]) is -0.563; in assay [3] (setting [11]) it was 0.859; in [3] (setting [12]), 0.215. For the same compound, the fluorescence slope in assay [5] is -0.397 (inactive). Also, the NADPH fluorescence slope in assay [6] was -0.000144 (inactive). In addition, the slope in [7] is 0.00562 (inactive). Besides, in assay [8], the compound was called inactive.

Turning to `COC(=O)CN1C2(C#N)CCCCC2CC2CCCCC21C#N` (centres undefined), the cell count in [1] was 420. The inhibition in assay [1] was -8.8% (inactive); in assay [2], -128% (inactive); in assay [4] it was 3.66% (inactive); in [9] it was 45.5% (inactive). The nuclei count in assay [2] is 153%. Also, the z-score in [3] (setting [10]) is -0.336; in [3] (setting [11]) it was -0.947; in [3] (setting [12]), -0.0966. The fluorescence slope in assay [5] is -0.504 (inactive). The NADPH fluorescence slope in assay [6] is -9.5e-05 (inactive). Further, in [7], the slope is 0.00451 (inactive). For the same compound, the call in assay [8] was inactive.

Take `CN1CCc2nc(SCC(=O)Nc3ccc(Cl)cc3)c(C#N)cc2C1`: in [1], the cell count stood at 378. Further, the inhibition in assay [1] is -14.3% (inactive); in assay [2], -155% (inactive); in assay [4] it was 12.3% (inactive); in assay [9], 0.323% (inactive). In [2], this compound came in with a nuclei count of 162%. In addition, the z-score in assay [3] (setting [10]) is 1.95; in assay [3] (setting [11]), -0.641; in [3] (setting [12]), -1.16. Further, in assay [5], the fluorescence slope was -0.422 (inactive). The NADPH fluorescence slope in assay [6] was -0.000135 (inactive). For the same compound, the slope in assay [7] was 0.0059 (inactive). Further, the call in [8] was inactive.

With `S=c1[nH]nc(-c2ccco2)n1Cc1ccccc1`, the cell count in [1] came to 367. For the same compound, the inhibition was -8.2% (inactive) in assay [1], -105% (inactive) in assay [2], 11.9% (inactive) in [4] and -18.5% (inactive) in [9]. The same compound had a nuclei count in [2] of 110%. Also, the z-score in assay [3] (setting [10]) was -1.5; in [3] (setting [11]), 1.31; in assay [3] (setting [12]), -1.88. For the same compound, the fluorescence slope in assay [5] is -0.477 (inactive). The NADPH fluorescence slope in assay [6] was -0.000234 (inactive). Besides, the slope in [7] was 0.00534 (inactive). Besides, the result in assay [8] was inactive.

The values above are taken from PubChem BioAssay.
